Measured values as given in ChEMBL document CHEMBL4138069, “Design, synthesis, molecular-docking and antimycobacterial evaluation of some novel 1,2,3-triazolyl xanthenones” (Medchemcomm, 2017).
Values after ≈ are worked out from the molar mass of the structure shown.

Legend:
[1] = test system: Staphylococcus aureus; test: Antibacterial activity against Staphylococcus aureus MTCC 96 by agar dilution method; assay type: functional
Summary of the method: (§1)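 Minimum inhibitory concentration measured by agar dilution against three Gram-positive and three Gram-negative MTCC strains; read out as MIC.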

[2] = test system: Bacillus subtilis; test: Antibacterial activity against Bacillus subtilis MTCC 121 by agar dilution method; assay type: functional; summary of the method: as §1
[3] = test system: Bacillus cereus; test: Antibacterial activity against Bacillus cereus MTCC 430 by agar dilution method; assay type: functional; summary of the method: as §1
[4] = test system: Escherichia coli; test: Antibacterial activity against Escherichia coli MTCC 1652 by agar dilution method; assay type: functional; summary of the method: as §1
[5] = test system: Pseudomonas aeruginosa; test: Antibacterial activity against Pseudomonas aeruginosa MTCC 741 by agar dilution method; assay type: functional; summary of the method: as §1
[6] = test system: Klebsiella aerogenes; test: Antibacterial activity against Enterobacter aerogenes MTCC 111 by agar dilution method; assay type: functional; summary of the method: as §1
[7] = test system: Aspergillus niger; test: Antifungal activity against Aspergillus niger MTCC 282; assay type: functional
Summary of the method: (§2)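 Antifungal read-out was MIC in μg mL–1, with fluconazole as the reference drug.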

[8] = test system: Candida albicans; test: Antifungal activity against Candida albicans MTCC 9062; assay type: functional; summary of the method: as §2
[9] = test system: Mycobacterium tuberculosis; test: Antimycobacterial activity against Mycobacterium tuberculosis H37Rv ATCC 27294 assessed as inhibition of bacterial growth incubated for 28 days; assay type: functional; details: H37Rv ATCC 27294, 672 h
Summary of the method: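 Agar dilution in Middlebrook 7H11 with OADC, two-fold dilutions at final 50 to 0.78 μg mL–1. Inoculum from fresh 7H11 slants, adjusted to 1 mg mL–1 wet weight in 0.05% Tween 80 saline, diluted 10–2 to about 10^7 cfu mL–1; 5 μL spotted per tube. Incubated at 37 °C. MIC = lowest concentration giving complete growth inhibition, read at 28 days, in triplicate.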

[10] = Lipophilicity, log P of the compound; assay type: physicochemical; details: octanol/water
Summary of the method: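 Value is a calculated log P (clog P), computed rather than measured experimentally.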

[11] = Cytotoxicity in HEK cells assessed as inhibition of cell growth at 50 ug/ml incubated for 72 hrs by MTT assay; assay type: cell-based; details: human, read-out: GI
Summary of the method: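 HEK cells were exposed to compound at 50 μg mL–1 for 72 h. Viability was taken from cellular conversion of MTT to formazan, using a non-radioactive cell proliferation kit.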

Compound | MIC [1] [µg/mL] | MIC [2] [µg/mL] | MIC [3] [µg/mL] | MIC [4] [µg/mL] | MIC [5] [µg/mL] | MIC [6] [µg/mL] | MIC [7] [µg/mL] | MIC [8] [µg/mL] | MIC [9] [µg/mL] | logP [10] | inhibition at 72 h, 50 ug/ml [11] [%]
CC1(C)CC(=O)C2=C(C1)Oc1ccc3ccccc3c1C2c1cn(-c2ccccc2)nn1 (stereo not given) | 6.25 (≈ 14.8 µM) | 25 (≈ 59.3 µM) | 12.5 (≈ 29.7 µM) | 12.5 (≈ 29.7 µM) | 25 (≈ 59.3 µM) | 6.25 (≈ 14.8 µM) | 6.25 (≈ 14.8 µM) | 25 (≈ 59.3 µM) | 12.5 (≈ 29.7 µM) | 4.65 | –
OC(Cn1cncn1)(Cn1cncn1)c1ccc(F)cc1F [FLUCONAZOLE] | – | – | – | – | – | – | ≤ 3.12 | ≤ 3.12 | – | – | –
O=C(O)c1cn(C2CC2)c2cc(N3CCNCC3)c(F)cc2c1=O [CIPROFLOXACIN] | ≤ 6.25 | ≤ 6.25 | ≤ 6.25 | ≤ 6.25 | ≤ 6.25 | ≤ 6.25 | – | – | – | – | –
NC(=O)c1cnccn1 [PYRAZINAMIDE] | – | – | – | – | – | – | – | – | 50.8 (≈ 412 µM) | – | –
COc1ccc(-n2cc(C3C4=C(CCCC4=O)Oc4ccc5ccccc5c43)nn2)cc1 (stereo not given) | 3.12 (≈ 7.37 µM) | 12.5 (≈ 29.5 µM) | 3.12 (≈ 7.37 µM) | 3.12 (≈ 7.37 µM) | 6.25 (≈ 14.8 µM) | 6.25 (≈ 14.8 µM) | 3.12 (≈ 7.37 µM) | 3.12 (≈ 7.37 µM) | 6.25 (≈ 14.8 µM) | 3.73 | 22.2
O=C1CCCC2=C1C(c1cn(-c3ccc([N+](=O)[O-])cc3)nn1)c1c(ccc3ccccc13)O2 (stereo not given) | > 100 | > 100 | > 100 | 50 (≈ 114 µM) | 50 (≈ 114 µM) | > 100 | > 100 | > 100 | > 25 | – | –
O=Cc1cn(-c2ccc(Cl)cc2)nn1 | – | – | – | – | – | – | – | – | 6.25 (≈ 30.1 µM) | – | –
O=Cc1cn(-c2ccccc2Cl)nn1 | – | – | – | – | – | – | – | – | 25 (≈ 120 µM) | – | –
O=C1CCCC2=C1C(c1cn(-c3ccc(O)cc3)nn1)c1c(ccc3ccccc13)O2 (stereo not given) | > 100 | > 100 | > 100 | > 100 | > 100 | > 100 | > 100 | > 100 | > 25 | 3.46 | –
NNC(=O)c1ccncc1 [ISONIAZID] | – | – | – | – | – | – | – | – | 0.72 (≈ 5.25 µM) | – | –
O=C1CCCC2=C1C(c1cn(-c3ccc(Cl)cc3)nn1)c1c(ccc3ccccc13)O2 (stereo not given) | 12.5 (≈ 29.2 µM) | 50 (≈ 117 µM) | 12.5 (≈ 29.2 µM) | 12.5 (≈ 29.2 µM) | 25 (≈ 58.4 µM) | 12.5 (≈ 29.2 µM) | > 100 | > 100 | 3.12 (≈ 7.3 µM) | 4.41 | 18.1
CC1(C)CC(=O)C2=C(C1)Oc1ccc3ccccc3c1C2c1cn(-c2cccc(C(F)(F)F)c2)nn1 (stereo not given) | 25 (≈ 51.1 µM) | 50 (≈ 102 µM) | 12.5 (≈ 25.5 µM) | 100 (≈ 204 µM) | 25 (≈ 51.1 µM) | 25 (≈ 51.1 µM) | 12.5 (≈ 25.5 µM) | 100 (≈ 204 µM) | > 25 | 5.57 | –
COc1ccccc1-n1cc(C2C3=C(CC(C)(C)CC3=O)Oc3ccc4ccccc4c32)nn1 (stereo not given) | > 100 | > 100 | 50 (≈ 111 µM) | 25 (≈ 55.4 µM) | > 100 | > 100 | > 100 | 25 (≈ 55.4 µM) | 12.5 (≈ 27.7 µM) | 4.53 | –
CC[C@@H](CO)NCCN[C@@H](CC)CO [ETHAMBUTOL] | – | – | – | – | – | – | – | – | 7.64 (≈ 37.4 µM) | – | –
CC1(C)CC(=O)C2=C(C1)Oc1ccc3ccccc3c1C2c1cn(-c2ccc(Cl)cc2)nn1 (stereo not given) | 12.5 (≈ 27.4 µM) | 12.5 (≈ 27.4 µM) | 12.5 (≈ 27.4 µM) | 12.5 (≈ 27.4 µM) | 12.5 (≈ 27.4 µM) | 12.5 (≈ 27.4 µM) | 12.5 (≈ 27.4 µM) | 12.5 (≈ 27.4 µM) | 3.12 (≈ 6.85 µM) | 5.21 | 18.1
